Like-named read-outs stand apart in the source and are kept apart here.
Experiments:
[1] = test system: SKG mice; assay: SKG mouse model of RA; assay type: in vivo; conditions: for bone surface density (BS/TV): femur trabecular bone
In short: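 Male and female SKG mice received zymosan A (2 mg, single i.p., saline) at 8 weeks of age. From day 3, they were gavaged daily for 8 weeks with test compound in a PLGA lipid nanoemulsion (180 mg/kg) or vehicle. Paws were scored blind weekly to day 56. Micro-CT covered calcaneal pore volume and connectivity density, femoral trabecular bone (1.75 mm) and L5 (2.15 mm), with BMD calibrated against hydroxyapatite phantoms. Analysis used one-tailed unpaired t or Mann-Whitney tests.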

[2] = test system: murine BMSMCs; assay: qPCR of osteoclast markers in murine BMSMC-derived osteoclasts; assay type: cell-based, mouse
In short: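 Murine osteoclasts were cultured in mCSF (50 ng/ml) with RANKL (1 or 100 ng/ml) and, where indicated, LTB4 (50 nM) or TNFα (2 ng/ml) and test compound (100 nM), for up to 14 days. Cells were pelleted and RNA was extracted. Then 250 ng RNA was DNase-treated (ezDNase) and reverse-transcribed with Superscript IV for qPCR.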

[3] = preclinical testing in mice; cited from earlier work
[4] = test system: murine BMSMCs; assay: Pit assay on osteo-assay surface plates, murine BMSMC-derived osteoclasts; assay type: cell-based, mouse; conditions: ELP-004 100 nM
In short: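 Murine BMSMC osteoclasts were grown on synthetic bone-mimetic surface plates with ±test compound (100 nM), fed every 3–5 days, and assayed on days 7, 14 and 21. Cells were removed with 10% bleach (5 min). Matrix was stained with 1% silver nitrate under UV for 20–45 min, treated with 2.5% sodium thiosulphate and dehydrated in ethanol. Average size of 10–30 pits was measured.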

[5] = target: T1, TRPC7 (Homo sapiens, UniProt Q9HCX4); assay: Carbachol-induced Sr2+ entry in TRPC7-overexpressing HEK293 cells; assay type: cell-based; conditions: read-out: IC50 of Cch-induced Sr2+ entry; Cch 100 nM, Sr2+ 3 mM
T1 sequence (Q9HCX4 1-862): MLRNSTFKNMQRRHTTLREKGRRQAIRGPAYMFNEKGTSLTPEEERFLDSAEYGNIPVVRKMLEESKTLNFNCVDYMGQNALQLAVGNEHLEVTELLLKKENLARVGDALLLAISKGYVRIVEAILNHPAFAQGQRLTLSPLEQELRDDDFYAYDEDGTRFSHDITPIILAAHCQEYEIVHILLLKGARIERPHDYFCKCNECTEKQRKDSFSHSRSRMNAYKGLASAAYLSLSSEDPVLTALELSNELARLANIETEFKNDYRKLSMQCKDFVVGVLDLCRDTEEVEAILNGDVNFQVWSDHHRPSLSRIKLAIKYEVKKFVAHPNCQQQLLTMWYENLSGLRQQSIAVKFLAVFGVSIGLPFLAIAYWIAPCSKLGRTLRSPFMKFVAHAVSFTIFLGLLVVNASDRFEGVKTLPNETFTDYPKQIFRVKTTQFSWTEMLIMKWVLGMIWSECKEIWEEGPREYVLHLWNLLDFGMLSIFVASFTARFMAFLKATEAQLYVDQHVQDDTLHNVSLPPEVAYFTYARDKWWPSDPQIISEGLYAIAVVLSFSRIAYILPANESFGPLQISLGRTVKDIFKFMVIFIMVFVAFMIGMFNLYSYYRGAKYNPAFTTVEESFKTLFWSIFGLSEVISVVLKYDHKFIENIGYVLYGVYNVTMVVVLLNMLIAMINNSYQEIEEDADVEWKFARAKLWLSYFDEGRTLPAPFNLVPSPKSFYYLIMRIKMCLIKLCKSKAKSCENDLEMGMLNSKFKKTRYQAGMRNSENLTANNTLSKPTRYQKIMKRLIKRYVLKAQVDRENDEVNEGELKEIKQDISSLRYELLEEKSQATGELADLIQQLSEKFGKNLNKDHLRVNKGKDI
In short: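 HEK293 cells were electroporated with GFP-tagged TRPC4, TRPC5 or TRPC7, plated after 24 h and cultured 48 h under selection; only high-GFP cells were analysed. Coverslip cells were loaded with Fura2 (2 µM) and treated with carbachol (100 nM) plus test compound (0 to 100 µM). Entry was measured after adding Sr²⁺ (3 mM), read as the 340/380 ratio; n = 3 to 5.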

[6] = test system: murine BMSMCs; assay type: cell-based, mouse; conditions: ELP-004 100 nM
[7] = test system: NFATc1 nuclear translocation; assay: NFATc1 nuclear translocation; assay type: cell-based, mouse; conditions: ELP-004 100 nM
In short: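 Murine BMSMC cultures were sampled at 24 h and on days 7, 14 and 21. Cells were fixed in 3.7% PFA (10 min, RT), antigen-retrieved in tris/urea (pH 9.5, 95°C, 10 min), permeabilised in 0.2% Tween 20 and blocked in 1% BSA plus glycine. Anti-NFATc1 (clone 7A6, 200 ng/ml) was applied overnight at 4°C, then Alexa Fluor 488 secondary (2 µg/ml, 1 h) with 7-AAD counterstain. Nuclear colocalisation was assessed by confocal microscopy.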

CCC(=O)N(C)c1ccc(Cl)c(Cl)c1 [ELP-004]
arthritic indices versus vehicle controls ([1]; both male and female, ELP-004–LNE 180 mg/kg daily oral): reduced arthritic indices beginning at week 5
bone surface density in the L5 vertebrae versus vehicle ([1]; both sexes): increased
trabecular number in the L5 vertebrae versus vehicle ([1]; both sexes): increased
porosity in the tarsus or calcaneus (μCT) ([1]; either sex, ELP-004–LNE 180 mg/kg daily oral 8 weeks): did not significantly change
joint inflammation in paws (histology) ([1]; either sex, ELP-004–LNE 180 mg/kg daily oral, without statistical significance): only showed a trend
BMD in the femurs versus vehicle ([1]; female mice): increased
bone volume/tissue volume (BV/TV) in the femurs versus vehicle ([1]; female mice): increased
trabecular number in the femurs versus vehicle ([1]; female mice): increased
mean BMD of femurs ([1]; female mice, ELP-004-treated): 0.1436 g/mL
connectivity density of pores in the calcaneus ([1]; females, P < 0.05): attenuated the increase
rescue of connectivity density of pores in the tarsus ([1]; females, P = 0.056): strong tendency
bone surface density (BS/TV) ([1]; females, P < 0.05): 6.78 ± 2.20 mm^−1
connectivity density of pores in the tarsus ([1]; males, P < 0.05): attenuated the increase
bone surface density (BS/TV) ([1]; males, ELP-004–LNE 180 mg/kg daily oral 8 weeks): 9.60 ± 2.16 mm^−1
cumulative erosion scores for metatarsals 2, 3, 4 and 5 ([1]; maximum score 12): reduced erosions in female (P < 0.05), but not male
changes in LTB4-induced expression of other osteoclast markers ([2]; LTB4/RANKL, ELP-004 100 nM): no significant changes
effect on LTB4-induced increase in DC-STAMP expression ([2]; LTB4/RANKL, ELP-004 100 nM): no effect
effect on LTB4-induced increase in OC-STAMP expression ([2]; LTB4/RANKL, ELP-004 100 nM): no effect
changes in OC-STAMP mRNA expression ([2]; RANKL (100 ng/ml), ELP-004 100 nM): no significant changes
effect on DC-STAMP mRNA expression ([2]; RANKL (100 ng/ml), day 14, ELP-004 100 nM): Significant inhibition
effect on MMP9 expression ([2]; RANKL, day 14, ELP-004 100 nM): inhibited
effect on DC-STAMP expression ([2]; TNFα/RANKL, ELP-004 100 nM): abrogated
effect on MMP9 expression ([2]; TNFα/RANKL, ELP-004 100 nM): suppressed
effect on OC-STAMP expression ([2]; TNFα/RANKL, ELP-004 100 nM): abrogated
effect on other osteoclast markers ([2]; TNFα/RANKL, ELP-004 100 nM): no other osteoclast markers
genotoxic or off-target toxicities [3]: without inducing genotoxic or extensive off-target toxicities
effect on matrix degradation ([4]; LTB4/RANKL): potent inhibition
effect on pit formation (matrix degradation) ([4]; RANKL (100 ng/ml)): significant ELP-004–induced inhibition observed on day 21
effect on matrix degradation ([4]; TNFα/RANKL): completely abolished
IC50 [5]: 22.8 nM
effect on TRAP intensity ([6]; LTB4/RANKL): completely prevented the increase
effect on number of TRAP-positive cells ([6]; LTB4/RANKL): no effect
effect on multinucleation ([6]; LTB4/RANKL, days 7 and 14): significant ELP-004–induced decreases
effect on TRAP intensity ([6]; RANKL (100 ng/ml)): no impact
effect on number of TRAP-positive cells ([6]; RANKL (100 ng/ml)): no impact
effect on number of TRAP-positive cells ([6]; TNFα (2 ng/ml)/RANKL (1 ng/ml)): no significant effect
effect on TRAP intensity increases ([6]; TNFα/RANKL): severely attenuated
effect on number of multinuclear cells ([6]; TNFα/RANKL, P < 0.0005): significantly attenuated
effect on TRAP-positive cells ([6]; mCSF (50 ng/ml) only): no effect
effect on TRAP-positive cells ([6]; mCSF + RANKL (1 ng/ml)): no effect
changes in NFAT localization ([7]; BMSMC-derived macrophages (mCSF only)): No significant changes
effect on NFAT nuclear localization ([7]; LTB4/RANKL): blocked
effect on NFAT translocation ([7]; RANKL-induced (100 ng/ml)): no effect
effect on NFAT nuclear localization ([7]; TNFα/RANKL): blocked
changes in NFAT localization ([7]; low RANKL alone (1 ng/ml)): No significant changes
